Laboratory results: publication PMC6754270 (Cell chemical biology, 2019)
Several values for one entry are separate records, joined by “and”; a condition that tells them apart may be missing. Equal entries are not always repeated. Where two headings read alike, the source gives them in different places.

What was measured:
[1] = target: T1, spastin-WT (Drosophila melanogaster spastin, aa 209–758) (Drosophila melanogaster, UniProt Q8I0P1); assay: Steady-state ATPase activity, NADH-coupled assay, spastin-WT; type: biochemical
T1 sequence (Q8I0P1 209-758): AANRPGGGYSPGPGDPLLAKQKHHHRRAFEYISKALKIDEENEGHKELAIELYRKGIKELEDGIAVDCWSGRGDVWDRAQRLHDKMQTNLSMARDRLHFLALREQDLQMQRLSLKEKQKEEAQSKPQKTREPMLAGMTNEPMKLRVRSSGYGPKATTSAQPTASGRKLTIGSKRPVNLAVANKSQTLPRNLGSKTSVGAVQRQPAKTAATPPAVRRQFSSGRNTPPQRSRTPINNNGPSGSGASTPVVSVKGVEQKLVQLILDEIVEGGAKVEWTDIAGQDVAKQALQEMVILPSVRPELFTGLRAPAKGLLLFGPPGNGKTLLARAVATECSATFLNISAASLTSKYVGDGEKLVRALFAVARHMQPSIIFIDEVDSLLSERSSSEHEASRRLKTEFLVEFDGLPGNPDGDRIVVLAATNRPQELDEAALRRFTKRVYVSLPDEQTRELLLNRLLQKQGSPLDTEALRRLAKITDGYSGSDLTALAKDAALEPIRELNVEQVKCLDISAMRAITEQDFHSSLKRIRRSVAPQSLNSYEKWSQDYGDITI

[2] = target: spastin-Q488V (aa 209–758) (Drosophila melanogaster, UniProt Q8I0P1, Q488V); assay: Steady-state ATPase activity, NADH-coupled assay, spastin-Q488V; type: biochemical; details: for Change in inhibitor potency, Q488V (N-loop) vs wild-type: ATPase assay, compound 4: reduction in potency
[3] = target: spastin-N527C (aa 209–758) (Drosophila melanogaster, UniProt Q8I0P1, N527C); assay: Steady-state ATPase activity, NADH-coupled assay, spastin-N527C; type: biochemical; details: for Change in inhibitor potency, N527C (P-loop) vs wild-type: ATPase assay, compound 4: reduction in potency
[4] = target: spastin-T692A (aa 209–758) (Drosophila melanogaster, UniProt Q8I0P1, T692A); assay: Steady-state ATPase activity, NADH-coupled assay, spastin-T692A; type: biochemical; details: for Change in inhibitor potency, T692A (sensor-II) vs wild-type: ATPase assay, compound 1: increase in potency
[5] = target: T2, spastin-AAA-WT (aa 445–758) (Drosophila melanogaster, UniProt Q8I0P1); assay: Differential scanning fluorimetry, spastin-AAA-WT; type: binding; details: 100 µM compound, vs DMSO, n=2
T2 sequence (Q8I0P1 445-758): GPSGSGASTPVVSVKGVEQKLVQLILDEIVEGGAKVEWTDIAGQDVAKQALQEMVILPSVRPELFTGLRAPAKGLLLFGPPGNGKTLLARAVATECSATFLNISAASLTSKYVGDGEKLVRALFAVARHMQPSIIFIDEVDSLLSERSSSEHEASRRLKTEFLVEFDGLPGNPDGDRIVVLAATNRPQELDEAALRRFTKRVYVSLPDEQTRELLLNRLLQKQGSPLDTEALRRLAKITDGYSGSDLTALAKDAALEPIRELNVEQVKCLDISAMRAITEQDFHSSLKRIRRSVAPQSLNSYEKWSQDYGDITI
How it was run: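 Drosophila spastin AAA domain (aa 445–758), expressed as a GST fusion in E. coli Rosetta, protease-cleaved and purified by anion exchange and gel filtration. Tm taken as minimum of first-derivative melt curve; n=2, range shown.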

[6] = target: spastin-AAA-N527C (aa 445–758) (Drosophila melanogaster, UniProt Q8I0P1, N527C); assay: Differential scanning fluorimetry, spastin-AAA-N527C; type: binding; details: 100 µM compound, vs DMSO, n=2
[7] = target: spastin-AAA-Q488V (aa 445–758) (Drosophila melanogaster, UniProt Q8I0P1, Q488V); assay: Differential scanning fluorimetry, spastin-AAA-Q488V; type: binding; details: 100 µM compound, vs DMSO, n=2
[8] = target: spastin-AAA-T692A (aa 445–758) (Drosophila melanogaster, UniProt Q8I0P1, T692A); assay: Differential scanning fluorimetry, spastin-AAA-T692A; type: binding; details: 100 µM compound, vs DMSO, n=2
[9] = target: T1, spastin-WT (Drosophila melanogaster spastin, aa 209–758); details: ref Cupido et al., 2019; cited from earlier work
[10] = target: T3, katanin (Xl-katanin) (Xenopus laevis, UniProt Q9PUL2); details: ref Cupido et al., 2019; cited from earlier work
[11] = target: T4, fidgetin-like 1 (Hs-FIGL1) (Homo sapiens, UniProt Q6PIW4); details: ref Cupido et al., 2019; cited from earlier work
T4 sequence (Q6PIW4 1-674): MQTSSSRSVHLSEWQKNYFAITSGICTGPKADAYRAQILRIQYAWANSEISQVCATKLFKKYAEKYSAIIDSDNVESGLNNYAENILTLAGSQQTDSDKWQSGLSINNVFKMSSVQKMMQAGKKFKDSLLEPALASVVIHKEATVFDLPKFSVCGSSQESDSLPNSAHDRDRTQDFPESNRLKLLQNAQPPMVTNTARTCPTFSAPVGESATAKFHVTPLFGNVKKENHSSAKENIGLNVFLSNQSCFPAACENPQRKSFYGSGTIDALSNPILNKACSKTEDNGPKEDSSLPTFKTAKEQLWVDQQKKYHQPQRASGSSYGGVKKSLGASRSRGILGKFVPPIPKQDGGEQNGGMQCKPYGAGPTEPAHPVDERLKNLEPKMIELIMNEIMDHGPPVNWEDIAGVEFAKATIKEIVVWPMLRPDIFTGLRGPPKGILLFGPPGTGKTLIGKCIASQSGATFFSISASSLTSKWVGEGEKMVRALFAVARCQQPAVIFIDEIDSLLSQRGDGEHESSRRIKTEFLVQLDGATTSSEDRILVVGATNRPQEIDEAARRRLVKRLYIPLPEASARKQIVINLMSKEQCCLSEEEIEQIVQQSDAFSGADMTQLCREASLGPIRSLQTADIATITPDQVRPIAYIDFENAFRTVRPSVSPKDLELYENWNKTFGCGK

[12] = system: human VCP/p97 T688A; details: sensor-II variability hot-spot mutation; ref Anderson et al., 2015; cited from earlier work
[13] = target: T3, katanin (Xl-katanin); assay: Steady-state ATPase activity of katanin; type: biochemical, X. laevis; details: 2 µM compound, 0.5 mM MgATP, n=2
[14] = target: T4, fidgetin-like 1 (Hs-FIGL1); assay: Steady-state ATPase activity of fidgetin-like 1; type: biochemical, H. sapiens; details: 2 µM compound, 0.5 mM MgATP, n=2
[15] = target: T5, VPS4B (Hs-VPS4B) (Homo sapiens, UniProt O75351); assay: Steady-state ATPase activity of VPS4B; type: biochemical, H. sapiens; details: 2 µM compound, 0.5 mM MgATP, n=2
T5 sequence (O75351 1-444): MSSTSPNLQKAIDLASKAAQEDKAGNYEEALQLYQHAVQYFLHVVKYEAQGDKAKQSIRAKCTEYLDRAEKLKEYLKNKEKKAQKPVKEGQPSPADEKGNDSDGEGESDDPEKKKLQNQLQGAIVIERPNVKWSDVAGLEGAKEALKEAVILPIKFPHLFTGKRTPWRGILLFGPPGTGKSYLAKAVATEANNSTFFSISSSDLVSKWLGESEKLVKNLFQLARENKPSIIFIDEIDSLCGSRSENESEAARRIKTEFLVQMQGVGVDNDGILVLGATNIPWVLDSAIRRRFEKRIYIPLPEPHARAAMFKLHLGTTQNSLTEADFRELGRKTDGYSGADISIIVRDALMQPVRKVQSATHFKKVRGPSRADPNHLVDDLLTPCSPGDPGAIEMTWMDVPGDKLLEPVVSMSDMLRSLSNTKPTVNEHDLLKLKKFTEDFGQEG

spastin-N527C (aa 209–758), sequence (Q8I0P1 209-758 N527C): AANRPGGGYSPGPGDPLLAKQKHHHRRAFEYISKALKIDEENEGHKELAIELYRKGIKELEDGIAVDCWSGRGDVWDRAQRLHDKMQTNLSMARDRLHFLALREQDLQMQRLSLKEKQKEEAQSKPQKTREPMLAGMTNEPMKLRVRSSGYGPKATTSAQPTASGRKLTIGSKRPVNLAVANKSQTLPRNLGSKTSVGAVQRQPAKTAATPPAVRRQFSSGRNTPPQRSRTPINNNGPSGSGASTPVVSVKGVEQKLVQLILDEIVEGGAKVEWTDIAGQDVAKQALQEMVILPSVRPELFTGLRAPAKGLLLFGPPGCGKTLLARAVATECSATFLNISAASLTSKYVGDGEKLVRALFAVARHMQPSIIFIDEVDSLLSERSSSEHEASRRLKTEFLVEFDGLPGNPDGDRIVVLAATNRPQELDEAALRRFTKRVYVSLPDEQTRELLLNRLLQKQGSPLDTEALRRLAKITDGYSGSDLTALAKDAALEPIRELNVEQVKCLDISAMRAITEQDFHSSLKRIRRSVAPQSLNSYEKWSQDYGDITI
spastin-Q488V (aa 209–758), sequence (Q8I0P1 209-758 Q488V): as the sequence (Q8I0P1 209-758 N527C) above, with Q280V, C319N counted along it
spastin-T692A (aa 209–758), sequence (Q8I0P1 209-758 T692A): as the sequence (Q8I0P1 209-758 N527C) above, with C319N, T484A counted along it
spastin-AAA-T692A (aa 445–758), sequence (Q8I0P1 445-758 T692A): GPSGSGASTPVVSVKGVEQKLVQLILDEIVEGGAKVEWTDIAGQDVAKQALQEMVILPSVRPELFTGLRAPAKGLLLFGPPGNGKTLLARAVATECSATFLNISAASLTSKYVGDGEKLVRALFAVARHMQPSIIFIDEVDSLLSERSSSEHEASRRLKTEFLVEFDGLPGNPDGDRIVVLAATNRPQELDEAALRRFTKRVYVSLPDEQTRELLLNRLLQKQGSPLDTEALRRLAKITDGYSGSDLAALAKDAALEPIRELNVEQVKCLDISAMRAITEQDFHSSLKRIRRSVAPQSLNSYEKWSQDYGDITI
spastin-AAA-N527C (aa 445–758), sequence (Q8I0P1 445-758 N527C): as the sequence (Q8I0P1 445-758 T692A) above, with N83C, A248T counted along it
spastin-AAA-Q488V (aa 445–758), sequence (Q8I0P1 445-758 Q488V): as the sequence (Q8I0P1 445-758 T692A) above, with Q44V, A248T counted along it
T3 sequence (Q9PUL2 whole entry): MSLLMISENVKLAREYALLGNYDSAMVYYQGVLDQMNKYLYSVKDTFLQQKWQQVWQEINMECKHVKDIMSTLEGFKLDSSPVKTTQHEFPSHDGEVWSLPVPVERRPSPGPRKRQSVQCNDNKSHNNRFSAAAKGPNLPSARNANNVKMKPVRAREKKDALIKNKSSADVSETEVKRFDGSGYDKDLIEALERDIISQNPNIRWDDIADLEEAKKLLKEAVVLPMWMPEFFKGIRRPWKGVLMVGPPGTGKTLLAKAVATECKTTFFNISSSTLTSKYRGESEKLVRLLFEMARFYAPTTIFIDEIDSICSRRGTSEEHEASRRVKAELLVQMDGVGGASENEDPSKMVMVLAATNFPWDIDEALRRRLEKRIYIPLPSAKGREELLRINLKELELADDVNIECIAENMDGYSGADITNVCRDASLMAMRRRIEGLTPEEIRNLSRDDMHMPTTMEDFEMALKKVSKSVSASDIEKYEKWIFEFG

| SMILES | IC50 [2] | Change in inhibitor potency, Q488V (N-loop) vs wild-type [2] | IC50 [3] | Change in inhibitor potency, N527C (P-loop) vs wild-type [3] | IC50 [4] | Change in inhibitor potency, T692A (sensor-II) vs wild-type [4] | Observed ∆Tm, spastin-AAA-WT [5] | Observed ∆Tm, spastin-AAA-N527C [6] | Observed ∆Tm, spastin-AAA-Q488V [7] | Observed ∆Tm, spastin-AAA-T692A [8] | further results |
| --- | --- | --- | --- | --- | --- | --- | --- | --- | --- | --- | --- |
| Nc1nc(Nc2ccc(S(N)(=O)=O)cc2)nn1C(=O)c1c(F)cccc1F [compound 1, 4-((5-amino-1-(2,6-difluorobenzoyl)-1H-1,2,4-triazol-3-yl)amino)benzenesulfonamide] | 8.9 ± 0.5 µM | less than 2 fold | 6 ± 1 µM | less than 2 fold | 900 ± 100 nM | ~ 7 fold | ~ 4.5 °C | ~ 4.3 °C | ~ 4.5 °C | ~ 6.2 °C | IC50 ([1]; IC50, inhibition of steady-state ATPase activity of spastin-WT, 0.5 mM MgATP, average ± s.d., n=3): 5.7 µM and 5.8 µM; Mechanism of inhibition ([1]; range of ATP concentrations, apparent K1/2 for ATP increased, kcat not altered): ATP competitive mechanism of inhibition; Effect on ATPase activity of spastin [9]: blocks the ATPase activity; Effect on ATPase activity of katanin [10]: blocks the ATPase activity; Effect on ATPase activity of fidgetin-like 1 [11]: blocks the ATPase activity |
| Cc1cc2c(C(N)=O)cccc2n1-c1nc2c(c(NCc3ccccc3)n1)COCC2 [CB-5083] |  |  |  |  |  |  |  |  |  |  | Change in compound potency, T688A vs wild-type VCP/p97 [12]: > 60 fold |
| CNC(=O)c1cccc(Nc2nc(N)n(C(=O)c3c(F)cccc3OC)n2)c1 [compound 4, 3-((5-amino-1-(2-fluoro-6-methoxybenzoyl)-1H-1,2,4-triazol-3-yl)amino)-N-methylbenzamide] | 2.6 ± 0.15 µM | ~ 11 fold | 1.11 ± 0.21 µM | ~ 4 fold | 220 ± 40 nM | did not change the potency | ~ 6.7 °C | ~ 4.5 °C | ~ 5.0 °C | ~ 7.2 °C | IC50 [1]: 0.23 ± 0.02 µM; Inhibition of steady-state ATPase activity of spastin ([1]; 2 µM compound, 0.5 mM MgATP, n=2): potently inhibits; Inhibition of steady-state ATPase activity of katanin [13]: does not substantially inhibit; Inhibition of steady-state ATPase activity of fidgetin-like 1 [14]: does not substantially inhibit; Inhibition of steady-state ATPase activity of VPS4B [15]: does not substantially inhibit |
